Assay results taken from article PMC5808564 (ChemMedChem, 2017).
Where two headings read alike, the source gives them in different places.

Columns and labels:
[1] = system: T. brucei bloodstream form (BSF) parasites (cell line 90-13, a 427 strain); experiment: microbe, parasite or virus in culture; assay type: cell-based, Trypanosoma brucei; conditions: for % T. brucei BSF growth inhibition (10 μM): 10 μM compound; for % T. brucei BSF growth inhibition (10 μM) / inhibition at 10 µM: BLD = below level of detection; for T. brucei BSF potency (LD50 ± SEM): 3-day growth, n ≥ 3; for inhibition at 10 µM: Trypanosoma brucei, A-427, read-out: % T. brucei BSF growth inhibition (10 μM), 10 μM compound
[2] = system: IMR-90 human cells; experiment: Human cell line toxicity testing; assay type: cell-based
[3] = target: T1, human HK 4 (human glucokinase, hGlk) (Homo sapiens, UniProt P35557); experiment: Specificity assay against human glucokinase; assay type: biochemical; conditions: for inhibition at 10 µM: read-out: % hGlk inhibition (10 μM); for % hGlk inhibition (10 μM): 10 μM compound, BLD = below level of detection
T1 sequence (P35557 1-465): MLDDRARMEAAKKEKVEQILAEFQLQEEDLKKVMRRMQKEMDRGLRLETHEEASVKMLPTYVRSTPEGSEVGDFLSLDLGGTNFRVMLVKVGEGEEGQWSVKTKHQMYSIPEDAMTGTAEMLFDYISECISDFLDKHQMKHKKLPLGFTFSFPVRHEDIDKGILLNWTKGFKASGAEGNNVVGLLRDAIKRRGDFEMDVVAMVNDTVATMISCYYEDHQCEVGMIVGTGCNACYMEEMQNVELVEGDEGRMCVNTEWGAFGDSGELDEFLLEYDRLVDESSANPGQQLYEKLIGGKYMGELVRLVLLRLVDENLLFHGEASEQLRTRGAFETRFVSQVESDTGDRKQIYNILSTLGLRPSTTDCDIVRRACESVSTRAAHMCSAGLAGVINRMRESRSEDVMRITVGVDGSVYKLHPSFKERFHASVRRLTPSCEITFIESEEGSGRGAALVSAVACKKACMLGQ
In short: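 Uses human hexokinase 4 (glucokinase; GenBank BC001890). Activity is read through a coupled reaction in which glucose-6-phosphate dehydrogenase converts the glucose-6-phosphate formed to 6-phosphogluconate. The coincident NADPH formation is followed at 340 nm.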

[4] = target: recombinant T. brucei hexokinase 1 (rTbHK1) (Trypanosoma brucei, UniProt Q38C42); experiment: biochemical; assay type: biochemical
[5] = Homo sapiens, IMR-90, read-out: IMR90 toxicity (EC50)
[6] = read-out: IMR90 toxicity (EC50), IMR-90 cells, 44-46 h
[7] = read-out: rTbHK1 potency (IC50 ± SEM), average of n ≥ 3 experiments

Q: Which results are given for `CCc1cc(C(=O)O)c(NC(=O)c2ccc(C(C)(C)C)cc2)cc1Cl` [Compound 4d, 2-(4-tert-Butylbenzamido)-4-chloro-5-ethylbenzoic acid]?
A: % T. brucei BSF growth inhibition (10 μM) [1]: BLD; EC50 [2, 5]: > 25 µM; inhibition at 10 µM [3]: 0.7 ± 1.4%; IC50 [4]: 7.4 ± 0.15 µM

Q: Which results are given for `CC(C)(C)c1ccc(C(=O)Nc2cc(Cl)c(-c3ccccc3F)cc2C(=O)O)cc1` [Compound 4p]?
A: % T. brucei BSF growth inhibition (10 μM) [1]: 92.8 ± 2.0%; T. brucei BSF potency (LD50 ± SEM) [1]: 5.2 ± 0.9 µM; EC50 [2, 6]: > 25 µM; % hGlk inhibition (10 μM) [3]: 24.5 ± 2.5%; IC50 [4, 7]: 2.08 ± 0.07 µM

Q: `COc1ccc(-c2cc(C(=O)O)c(NC(=O)c3ccc(C(C)(C)C)cc3)cc2Cl)cc1` [Compound 4i] was tested. Which “% T. brucei BSF growth inhibition (10 μM)” value [1] did it give?
A: The value was 82.5 ± 7.1%.

Q: What about the “T. brucei BSF potency (LD50 ± SEM)” value [1] of the same compound?
A: Its value is 3.1 ± 0.2 µM.

Q: And the EC50 [2, 6]?
A: Its EC50 is greater than 25 µM.

Q: And the “% hGlk inhibition (10 μM)” value [3]?
A: Its value is 22.2 ± 1.6%.

Q: What about the IC50 [4, 7] of the same compound?
A: The IC50 was 1.72 ± 0.09 µM.

Q: How did the “% T. brucei BSF growth inhibition (10 μM)” value [1] turn out when `CC(C)(C)c1ccc(C(=O)Nc2cc(Cl)c(-n3cccn3)cc2C(=O)O)cc1` [Compound 4cc] was run?
A: The value was 22.5 ± 12.3%.

Q: What about the “T. brucei BSF potency (LD50 ± SEM)” value [1] of the same compound?
A: Its value is greater than 10.0 µM.

Q: And the EC50 [2, 6]?
A: Its EC50 is greater than 25 µM.

Q: And the “% hGlk inhibition (10 μM)” value [3]?
A: The value was 8.7 ± 4.4%.

Q: What about the IC50 [4, 7] of the same compound?
A: Its IC50 is 2.8 ± 0.2 µM.

Q: With `CC(C)(C)c1ccc(C(=O)Nc2cc(Cl)c(-c3ccc4c(c3)OCCO4)cc2C(=O)O)cc1` [Compound 4y] as the compound, how does the inhibition at 10 µM [1] read?
A: The inhibition at 10 µM was 98 ± 1.2%.

Q: And the EC50 [2, 5]?
A: Its EC50 is greater than 25 µM.

Q: What about the inhibition at 10 µM [3] of the same compound?
A: The inhibition at 10 µM was 26.6 ± 0.4%.

Q: And the IC50 [4]?
A: The IC50 was 0.6 ± 0.09 µM.

Q: `CN(C)c1cccc(-c2cc(C(=O)O)c(NC(=O)c3ccc(C(C)(C)C)cc3)cc2Cl)c1` [Compound 4m] was tested. Which inhibition at 10 µM [1] did it give?
A: Its inhibition at 10 µM is 82.8 ± 0.2%.

Q: And the EC50 [2, 5]?
A: The EC50 was greater than 25 µM.

Q: And the inhibition at 10 µM [3]?
A: The inhibition at 10 µM was 43.7 ± 4.1%.

Q: What about the IC50 [4] of the same compound?
A: Its IC50 is 4 ± 0.32 µM.

Q: For `CC(C)(C)c1ccc(C(=O)Nc2cc(Cl)c(-c3cccnc3)cc2C(=O)O)cc1` [Compound 4t], which “% T. brucei BSF growth inhibition (10 μM)” value [1] is on record?
A: The value was 57.7 ± 14.2%.

Q: What about the EC50 [2, 6] of the same compound?
A: The EC50 was greater than 25 µM.

Q: What about the “% hGlk inhibition (10 μM)” value [3] of the same compound?
A: Its value is 16.7 ± 1.2%.

Q: Which “% T. brucei BSF growth inhibition (10 μM)” value [1] does the source give for `CC(C)(C)c1ccc(C(=O)Nc2cc(Cl)c(-n3ccnc3)cc2C(=O)O)cc1` [Compound 4dd] here?
A: Its value is 16.4 ± 13.3%.

Q: What about the EC50 [2, 6] of the same compound?
A: The EC50 was greater than 25 µM.

Q: What about the “% hGlk inhibition (10 μM)” value [3] of the same compound?
A: The value was 1.7 ± 3.2%.

Q: And the IC50 [4, 7]?
A: Its IC50 is greater than 10 µM.

Q: How did the “% T. brucei BSF growth inhibition (10 μM)” value [1] turn out when `CC(C)(C)c1ccc(C(=O)Nc2cc(Cl)c(C3CC3)cc2C(=O)O)cc1` [Compound 4e] was run?
A: The value was 43.4 ± 16.8%.

Q: What about the EC50 [2, 6] of the same compound?
A: The EC50 was greater than 25 µM.

Q: What about the “% hGlk inhibition (10 μM)” value [3] of the same compound?
A: Its value is “BLD”.

Q: And the IC50 [4, 7]?
A: Its IC50 is 6.7 ± 0.38 µM.

Q: With `Cn1nnc(-c2cc(C(=O)O)c(NC(=O)c3ccc(C(C)(C)C)cc3)cc2Cl)n1` [Compound 4ff] as the compound, how does the “activity on whole T. brucei BSF parasites (in words)” value [1] read?
A: Its value is “failed to inhibit BSF parasite growth”.

Q: And the “% T. brucei BSF growth inhibition (10 μM)” value [1]?
A: The value was “BLD”.

Q: What about the EC50 [2, 6] of the same compound?
A: Its EC50 is greater than 25 µM.

Q: And the “% hGlk inhibition (10 μM)” value [3]?
A: Its value is 14.0 ± 4.1%.

Q: And the “rTbHK1 enzymatic potency (in words)” value [4]?
A: The value was “lacked enzymatic potency”.

Q: And the IC50 [4, 7]?
A: The IC50 was greater than 10 µM.

Q: Which results are given for `CC(C)(C)c1ccc(C(=O)Nc2cc(Cl)c(-c3ccc(C(=O)O)cc3)cc2C(=O)O)cc1` [Compound 4r]?
A: % T. brucei BSF growth inhibition (10 μM) [1]: 51.0 ± 14.3%; EC50 [2, 6]: > 25 µM; % hGlk inhibition (10 μM) [3]: 3.5 ± 7.1%; IC50 [4, 7]: 3.5 ± 0.33 µM

Q: Which “% T. brucei BSF growth inhibition (10 μM)” value [1] does the source give for `COc1ccccc1-c1cc(C(=O)O)c(NC(=O)c2ccc(C(C)(C)C)cc2)cc1Cl` [Compound 4k] here?
A: The value was 90.7 ± 0.9%.

Q: And the “T. brucei BSF potency (LD50 ± SEM)” value [1]?
A: The value was 2.0 ± 0.2 µM.

Q: And the EC50 [2, 6]?
A: The EC50 was greater than 25 µM.

Q: And the “% hGlk inhibition (10 μM)” value [3]?
A: Its value is 18.8 ± 2.4%.

Q: And the IC50 [4, 7]?
A: The IC50 was 4.6 ± 0.32 µM.

Q: Which “% T. brucei BSF growth inhibition (10 μM)” value [1] does the source give for `CC(C)(C)c1ccc(C(=O)Nc2cc(Cl)c(-c3nnn[nH]3)cc2C(=O)O)cc1` [Compound 4ee] here?
A: The value was “BLD”.

Q: And the EC50 [2, 5]?
A: The EC50 was greater than 25 µM.

Q: And the inhibition at 10 µM [3]?
A: The inhibition at 10 µM was 1.6 ± 0.5%.

Q: What about the IC50 [4] of the same compound?
A: The IC50 was 0.14 ± 0.002 µM.

Q: Which results are given for `CC(C)(C)c1ccc(C(=O)Nc2cc(Cl)c(-c3ccsc3)cc2C(=O)O)cc1` [Compound 4v]?
A: inhibition at 10 µM [1]: 68.5 ± 2.1%; EC50 [2, 5]: > 25 µM; inhibition at 10 µM [3]: 24.8 ± 1%; IC50 [4]: 0.33 ± 0.03 µM

Q: How did the “% T. brucei BSF growth inhibition (10 μM)” value [1] turn out when `Cc1ccccc1-c1cc(C(=O)O)c(NC(=O)c2ccc(C(C)(C)C)cc2)cc1Cl` [Compound 4h] was run?
A: Its value is 65.2 ± 0.2%.

Q: And the EC50 [2, 6]?
A: The EC50 was greater than 25 µM.

Q: What about the “% hGlk inhibition (10 μM)” value [3] of the same compound?
A: The value was 16.6 ± 2.3%.
